In brackets after ≈: the same amount, converted by molar mass. Values belong to the molecule of their own block, whether it stands above or below them.
Tests used:
[1] = molecular target: T1, Prostaglandin D2 receptor 2 (Homo sapiens, UniProt Q9Y5Y4); assay: Antagonist activity at CRTh2 receptor (unknown origin) overexpressed in CHOK1 cell membranes assessed as inhibition of [35S]-GTPgammaS binding preincubated for 1 hr followed by 50 nM PGD2 and 0.1 nM [35S]-GTPgammaS addition measured after 2 hrs by liquid scintillation counting analysis; type: functional, CHO-K1
T1 sequence (Q9Y5Y4 whole entry): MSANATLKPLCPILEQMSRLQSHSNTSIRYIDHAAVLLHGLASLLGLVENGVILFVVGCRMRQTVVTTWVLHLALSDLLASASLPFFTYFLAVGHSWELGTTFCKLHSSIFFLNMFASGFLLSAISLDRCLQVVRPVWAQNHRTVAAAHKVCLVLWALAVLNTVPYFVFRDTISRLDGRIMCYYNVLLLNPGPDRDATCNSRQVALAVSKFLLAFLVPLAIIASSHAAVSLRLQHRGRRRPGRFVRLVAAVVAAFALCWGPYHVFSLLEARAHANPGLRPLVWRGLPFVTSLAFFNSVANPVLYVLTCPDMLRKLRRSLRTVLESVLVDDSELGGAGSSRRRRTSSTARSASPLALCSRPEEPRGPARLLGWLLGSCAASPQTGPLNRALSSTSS

[2] = molecular target: T2, Thromboxane A2 receptor (Homo sapiens) (UniProt P21731); assay: Inhibition of thromboxane A2 receptor (unknown origin) at 10 uM relative to control
T2 sequence (whole entry): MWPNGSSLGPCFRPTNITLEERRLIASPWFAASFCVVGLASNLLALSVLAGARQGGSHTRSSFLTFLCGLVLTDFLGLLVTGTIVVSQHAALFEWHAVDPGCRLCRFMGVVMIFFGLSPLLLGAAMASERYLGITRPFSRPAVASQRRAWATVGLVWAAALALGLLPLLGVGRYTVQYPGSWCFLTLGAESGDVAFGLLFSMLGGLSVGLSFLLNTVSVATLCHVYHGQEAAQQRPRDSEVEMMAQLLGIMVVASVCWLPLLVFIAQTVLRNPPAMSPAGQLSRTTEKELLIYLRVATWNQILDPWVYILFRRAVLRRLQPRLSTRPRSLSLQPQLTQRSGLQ

[3] = molecular target: T3, Prostaglandin D2 receptor (Homo sapiens) (UniProt Q13258); assay: Inhibition of DP1 receptor (unknown origin) at 10 uM relative to control
T3 sequence (whole entry): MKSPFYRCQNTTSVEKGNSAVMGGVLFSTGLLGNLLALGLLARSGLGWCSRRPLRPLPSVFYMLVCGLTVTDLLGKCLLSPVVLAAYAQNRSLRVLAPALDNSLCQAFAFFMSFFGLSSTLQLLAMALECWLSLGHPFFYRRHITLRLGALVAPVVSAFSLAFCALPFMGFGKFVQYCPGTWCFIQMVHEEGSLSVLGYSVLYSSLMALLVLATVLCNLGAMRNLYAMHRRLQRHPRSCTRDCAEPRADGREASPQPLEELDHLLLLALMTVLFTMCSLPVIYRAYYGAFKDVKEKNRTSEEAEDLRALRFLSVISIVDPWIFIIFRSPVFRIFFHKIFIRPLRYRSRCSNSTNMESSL

[4] = Volume of distribution at steady state in rat at 0.5 mg/kg, iv; type: ADME, organism-based; set-up: dose 0.5 mg/kg, route intravenous; settings: in vivo, read-out: Vdss
[5] = Oral bioavailability in rat at 1 mg/kg; type: ADME, organism-based; settings: in vivo
[6] = Half life in rat at 0.5 mg/kg, iv; type: ADME, organism-based; set-up: dose 0.5 mg/kg, route intravenous; settings: in vivo
[7] = Clearance in rat at 0.5 mg/kg, iv; type: ADME, organism-based; set-up: dose 0.5 mg/kg, route intravenous; settings: in vivo
[8] = Lipophilicity , log D of the compound at pH 7.4 by shake-flask method; type: physicochemical; settings: buffer
Outline: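 logD at pH 7.4 by shake-flask.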

[9] = AUC ( 0 to 24 hrs) in rat at 0.5 mg/kg, iv; type: ADME, organism-based; set-up: time < 24 hr, dose 0.5 mg/kg, route intravenous; settings: plasma
[10] = Solubility of the compound at pH 1; type: physicochemical; settings: buffer
[11] = Solubility of the compound at pH 7.4; type: physicochemical; settings: buffer
[12] = Dissociation constant, pKa of the compound by potentiometric method; type: physicochemical
Outline: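 pKa determined potentiometrically.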

[13] = Apparent permeability from apical to basolateral side in human Caco2 cells; type: ADME, cell-based; settings: Caco-2
[14] = Apparent permeability from basolateral to apical side in human Caco2 cells; type: ADME, cell-based; settings: Caco-2
[15] = molecular target: T4, Prostaglandin D2 receptor 2 (Homo sapiens) (UniProt Q9Y5Y4); assay: Ratio of IC50 for CRTh2 receptor in human whole blood assessed as inhibition of PGD2-induced eosinophil shape change to IC50 for CRTh2 receptor (unknown origin) overexpressed in CHOK1 cells assessed as inhibition of [35S]-GTPgammaS binding; type: functional, cell-based; settings: CHO-K1
T4 sequence (whole entry): T1 sequence (Q9Y5Y4 whole entry)

[16] = molecular target: T4, Prostaglandin D2 receptor 2 (Homo sapiens); settings: CHO-K1
[17] = Oral bioavailability in rat at 10 mg/kg; type: ADME, organism-based; settings: in vivo
[18] = Volume of distribution at steady state in rat at 1 mg/kg, iv; type: ADME, organism-based; set-up: dose 1 mg/kg, route intravenous; settings: in vivo, read-out: Vdss
[19] = Clearance in rat at 1 mg/kg, iv; type: ADME, organism-based; set-up: dose 1 mg/kg, route intravenous; settings: in vivo
[20] = Terminal half life in rat at 1 mg/kg, iv; type: ADME, organism-based; set-up: dose 1 mg/kg, route intravenous; settings: in vivo, read-out: beta t1/2 (converted)
[21] = AUC ( 0 to 24 hrs) in rat at 1 mg/kg, iv; type: ADME, organism-based; set-up: time < 24 hr, dose 1 mg/kg, route intravenous; settings: plasma
[22] = Plasma protein binding in human by rapid equilibrium dialysis method; type: ADME, cell-free; settings: read-out: PPB
Outline: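 Protein binding by equilibrium dialysis; human plasma diluted to 10%.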

[23] = Plasma protein binding in rat by rapid equilibrium dialysis method; type: ADME, cell-free; settings: read-out: PPB (converted)
[24] = molecular target: T1, Prostaglandin D2 receptor 2; assay: Antagonist activity at CRTh2 receptor overexpressed in CHOK1 cell membranes assessed as inhibition of [35S]-GTPgammaS binding in presence of 1% human serum albumin

- IC50 ([1]; read-out: IC50): 5000 nM
Compound: Cc1c(CC(=O)O)c(-c2ccccc2)nn1Cc1ccc(F)cc1S(=O)(=O)N1CCNCC1

- IC50 ([1]; read-out: IC50): 310 nM
Compound: Cc1c(CC(=O)O)c(-c2ccnc(F)c2)nn1C(c1ccc(F)cc1)c1ccc(F)cc1

- IC50 ([1]; read-out: IC50): 1600 nM
Compound: COc1c(CC(=O)O)c(C)nn1-c1cccc(NC(=O)[C@H]2C[C@@H]2c2ccccc2)c1

- inhibition [2]: < 40%
- inhibition [3]: < 40%
- IC50 ([1]; read-out: IC50): 100 nM
Compound: Cc1c(CC(=O)O)c(-c2ccccc2)nn1Cc1ccccc1Cc1ccccc1

- IC50 ([1]; read-out: IC50): > 5000 nM
Compound: Cc1nn(Cc2ccc3ccccc3n2)c(C)c1CC(=O)O

- Vd [4]: 0.14 L/kg
- bioavailability [5]: 12%
- half-life [6]: 78 min
- clearance [7]: 2.5 mL/min/kg
- logD [8]: 0.9
- AUC(0-t) at 24 h [9]: 3360 ng·h/mL
- solubility [10]: 500 µg/mL (≈ 1280 µM)
- solubility [11]: 800 µg/mL (≈ 2050 µM)
- pKa [12]: 4.2
- Papp A→B [13]: 3 ×10⁻⁶ cm/s
- Papp B→A [14]: 6 ×10⁻⁶ cm/s
- Ratio IC50 [15]: 10
- IC50 ([1]; read-out: IC50): 230 nM
Compound: Cc1nn(-c2cccc(NC(=O)[C@H]3C[C@@H]3c3ccccc3)c2)c(C)c1CC(=O)O

- IC50 ([1]; read-out: IC50): 490 nM
Compound: Cc1c(CC(=O)O)c(-c2ccccc2)nn1Cc1ccccc1CS(=O)(=O)c1ccccc1

- IC50 ([1]; read-out: IC50): 5000 nM
Compound: Cc1c(CC(=O)O)c(-c2ccccc2)nn1C(c1ccc(F)cc1)c1ccc(S(C)(=O)=O)cc1 (stereo not drawn)

- inhibition [2]: < 40%
- inhibition [3]: < 40%
- IC50 ([1]; read-out: IC50): 46 nM
- T1/2 [16]: 30 min
Compound: Cc1c(CC(=O)O)c(-c2ccncc2)nn1C(c1ccc(F)cc1)c1ccc(F)cc1

- inhibition [2]: < 40%
- inhibition [3]: < 40%
- IC50 ([1]; read-out: IC50): 81 nM
- T1/2 [16]: 2 min
Compound: Cc1nn(Cc2ccccc2S(=O)(=O)c2ccccc2)c(C)c1CC(=O)O

- inhibition [2]: < 40%
- inhibition [3]: < 40%
Compound: Cc1c(CC(=O)O)c(=O)[nH]n1Cc1ccccc1S(=O)(=O)c1ccccc1

- IC50 ([1]; read-out: IC50): 850 nM
Compound: Cc1c(CC(=O)O)c(-c2ccccc2)nn1Cc1ccccc1S(=O)(=O)N(C)C

- IC50 ([1]; read-out: IC50): 2900 nM
Compound: Cc1c(CC(=O)O)c(-c2ccccc2)nn1C(C)c1ccccc1S(=O)(=O)c1ccccc1 (stereo not drawn)

- IC50 ([1]; read-out: IC50): 36 nM
Compound: COc1ccc(S(=O)(=O)c2ccc(F)cc2)c(Cn2nc(-c3ccccc3)c(CC(=O)O)c2C)c1

- IC50 ([1]; read-out: IC50): 1400 nM
Compound: Cc1c(CC(=O)O)c(-c2ccccc2)nn1Cc1ccccc1C(=O)c1ccccc1

- inhibition [2]: < 40%
- inhibition [3]: < 40%
- bioavailability [17]: 73%
- Vd [18]: 1.6 L/kg
- clearance [19]: 8.5 mL/min/kg
- half-life [20]: 288 min
- AUC(0-t) at 24 h [21]: 1960 ng·h/mL
- fraction unbound [22]: < 0.001
- fraction unbound [23]: 0.012
- logD [8]: 0.7
- solubility [10]: 3 µg/mL (≈ 6.72 µM)
- solubility [11]: 950 µg/mL (≈ 2130 µM)
- pKa [12]: 4.2
- Papp A→B [13]: 13 ×10⁻⁶ cm/s
- Papp B→A [14]: 17 ×10⁻⁶ cm/s
- IC50 ([1]; read-out: IC50): 7 nM
- T1/2 [16]: 12 min
Compound: Cc1c(CC(=O)O)c(-c2ccccc2)nn1Cc1ccccc1S(=O)(=O)c1ccccc1

- IC50 ([1]; read-out: IC50): 5000 nM
Compound: Cc1c(CC(=O)O)c(-c2ccccc2)nn1-c1ccnc2ccccc12

- IC50 ([1]; read-out: IC50): 4 nM
- IC50 [24]: 66 nM
Compound: Cc1c(CC(=O)O)c(-c2ccncc2)nn1Cc1ccccc1S(=O)(=O)c1ccccc1

The next lines start with the molecule.

Compound: Cc1nn(Cc2ccc(S(C)(=O)=O)cc2)c(C)c1CC(=O)O
- IC50 ([1]; read-out: IC50): 5000 nM

Compound: Cc1c(CC(=O)O)c(-c2ccccc2)nn1Cc1ccccc1S(=O)(=O)N1CCOCC1
- inhibition [2]: < 40%
- inhibition [3]: < 40%
- IC50 ([1]; read-out: IC50): 89 nM

Compound: O=C(O)Cc1cn(C(c2ccc(F)cc2)c2ccc(F)cc2)nc1-c1ccncc1
- IC50 ([1]; read-out: IC50): 290 nM

Compound: Cc1c(CC(=O)O)c(-c2ccccc2)nn1Cc1ccccc1Oc1ccccc1
- inhibition [2]: < 40%
- inhibition [3]: < 40%
- IC50 ([1]; read-out: IC50): 2000 nM

Compound: Cc1c(CC(=O)O)c(-c2ccc(O)nc2)nn1C(c1ccc(F)cc1)c1ccc(F)cc1
- IC50 ([1]; cho-k1): Not Active

Compound: Cc1c(CC(=O)O)c(-c2ccccc2)nn1CC1CCCN1S(=O)(=O)c1ccccc1 (stereo not drawn)
- IC50 ([1]; cho-k1): Not Active

Compound: Cc1c(Cc2ccccc2S(=O)(=O)c2ccccc2)c2cc(F)ccc2n1CC(=O)O
- IC50 ([1]; read-out: IC50): 16 nM

Compound: Cc1c(CC(=O)O)c(-c2ccccc2)nn1C(c1ccc(F)cc1)c1ccc(F)cc1
- IC50 ([1]; read-out: IC50): 1100 nM

Compound: Cc1c(CC(=O)O)c(-c2ccccc2)nn1Cc1ccc(S(C)(=O)=O)cc1
- IC50 ([1]; cho-k1): Not Active

Compound: Cc1c(CC(=O)O)c(-c2ccncc2)nn1Cc1ccc(F)cc1
- IC50 ([1]; read-out: IC50): 1900 nM

Compound: Cc1c(CC(=O)O)c(-c2ccccc2)nn1S(=O)(=O)c1ccc(Cl)c(Cl)c1
- IC50 ([1]; read-out: IC50): 1600 nM

Compound: Cc1c(CC(=O)O)c(-c2ccccc2)nn1Cc1ccccc1-c1ccccc1
- IC50 ([1]; read-out: IC50): 5000 nM

Compound: Cc1c(CC(=O)O)c(-c2ccccc2)nn1Cc1ccc2ccccc2n1
- IC50 ([1]; read-out: IC50): 870 nM
